Experimental data of several laboratories.
Palmitoyl-protein thioesterase 1: Palmitoyl-protein thioesterase 1 (Homo sapiens, UniProt P50897)
Transmembrane protease serine 6: Transmembrane protease serine 6 (Homo sapiens, UniProt Q8IU80)
EGFR L858R/T790M: Epidermal growth factor receptor (EGFR, Homo sapiens, UniProt P00533, L858R/T790M)

| target | test | setting | measurement | value | SMILES |
| --- | --- | --- | --- | --- | --- |
| Serine/threonine-protein kinase B-raf (BRAF, Homo sapiens, UniProt P15056) | enzyme activity, inhibitor, radiometric | 1 µM | remaining activity | 79% | CNc1ncc2c(/C=C/C(=O)N3CCC(OC)CC3)nn(Cc3cccc(C(F)(F)F)c3)c2n1 |
| Palmitoyl-protein thioesterase 1 | enzyme activity, inhibitor | 312 µM | inhibition | 22.2% | C/C=C\c1ccc(O)c(OC)c1 |
| Ribosomal protein S6 kinase alpha-2, N-terminal kinase domain (RPS6KA2, Homo sapiens, UniProt Q15349) | binding, competition with immobilised ligand | 1 µM | remaining binding | 100% | C=CC(=O)N1CCC(COCC(=O)N2CCN(c3nc(-c4cnc(N)nc4C(F)F)nc(N4CCOC[C@@H]4C)n3)CC2)CC1 |
| Palmitoyl-protein thioesterase 1 | enzyme activity, inhibitor | 625 µM | inhibition | 8.02% | CC(C)C[C@@H](C(=O)N[C@H](C(=O)OC1CCCC1)c1ccccc1)[C@H](O)C(=O)NO |
| Transmembrane protease serine 6 | enzyme activity, inhibitor | 0.1 µM | remaining activity | 96% | CC(C)(O)[C@H](NC(=O)[C@H](Cc1cscn1)NC(=O)CCc1ccccc1)C(=O)N[C@@H](CCCNC(=N)N)C(=O)c1nc2ccccc2s1 |
| Palmitoyl-protein thioesterase 1 | enzyme activity, inhibitor | 625 µM | inhibition | 15.1% | C=CCc1ccc(O)c(O)c1 |
| Transmembrane protease serine 6 | enzyme activity, inhibitor | 0.1 µM | remaining activity | 30% | CCC[C@H](NC(=O)[C@H](Cc1cscn1)NC(=O)CCc1ccccc1)C(=O)N[C@@H](CCCNC(=N)N)C(=O)c1nc2ccccc2s1 |
| Tyrosine-protein kinase Blk (Blk, Mus musculus, UniProt P16277) | enzyme activity, inhibitor | 1 µM | remaining activity | 64% | COc1cc(-c2cncc3c2CN(C)Cc2cc(N4CCNCC4)ccc2-3)cc(OC)c1OC |
| Palmitoyl-protein thioesterase 1 | enzyme activity, inhibitor | 125 µM | inhibition | 18.6% | C=C[C@H]1C[N@@]2CC[C@H]1C[C@H]2[C@H](O)c1ccnc2ccc(OC)cc12 |
| EGFR L858R/T790M | enzyme activity, inhibitor, ADP detection | 1 µM | inhibition | 65 to 75% | Cc1ncc(CN2CCN(Cc3ccccn3)CC2)c2cc(C(=O)c3ccc4c(c3)OCCO4)oc12 |
| Palmitoyl-protein thioesterase 1 | enzyme activity, inhibitor | 125 µM | inhibition | 51.3% | O=C1O[C@H]2[C@@H]3OC(=O)c4cc(O)c(O)c(O)c4-c4c(O)c(O)c5oc(=O)c6c(c(O)c(O)c7oc(=O)c4c5c76)-c4c(cc(O)c(O)c4O)C(=O)OC[C@H]3OC(O)[C@@H]2OC(=O)c2cc(O)c(O)c(O)c2-c2c1cc(O)c(O)c2O (mixture of isomers) |
| Transmembrane protease serine 6 | enzyme activity, inhibitor | 0.1 µM | remaining activity | 3% | CC(C)(C)C[C@H](NC(=O)[C@H](Cc1cscn1)NC(=O)CCc1ccccc1)C(=O)N[C@@H](CCCNC(=N)N)C(=O)c1nc2ccccc2s1 |
| Palmitoyl-protein thioesterase 1 | enzyme activity, inhibitor | 125 µM | inhibition | 10.3% | CC(=O)O[C@@]12CO[C@@H]1C[C@H](O)[C@@]1(C)C(=O)[C@H](O)C3=C(C)[C@@H](OC(=O)[C@H](O)[C@@H](NC(=O)OC(C)(C)C)c4ccccc4)C[C@@](O)([C@@H](OC(=O)c4ccccc4)[C@H]21)C3(C)C |
| Transmembrane protease serine 6 | enzyme activity, inhibitor | 0.1 µM | remaining activity | 55% | CC(C)(C)[C@H](NC(=O)[C@H](Cc1cscn1)NC(=O)CCc1ccccc1)C(=O)N[C@@H](CCCNC(=N)N)C(=O)c1nc2ccccc2s1 |
| EGFR L858R/T790M | enzyme activity, inhibitor, ADP detection | 1 µM | inhibition | 65 to 75% | Cc1ncc(CN2CCc3ccccc3C2)c2cc(C(=O)c3ccc4c(c3)OCCO4)oc12 |
| Transmembrane protease serine 6 | enzyme activity, inhibitor | 0.1 µM | remaining activity | 5% | N=C(N)NCCC[C@H](NC(=O)[C@H](CCC1CCCCC1)NC(=O)[C@H](Cc1cscn1)NC(=O)CCc1ccccc1)C(=O)c1nc2ccccc2s1 |
| Palmitoyl-protein thioesterase 1 | enzyme activity, inhibitor | 834 µM | inhibition | 11.7% | C=CCc1ccc(O)c(OC)c1 |
| Transmembrane protease serine 6 | enzyme activity, inhibitor | 0.1 µM | remaining activity | 98% | CC(C)(C)c1ccc(C[C@H](NC(=O)[C@H](Cc2cscn2)NC(=O)CCc2ccccc2)C(=O)N[C@@H](CCCNC(=N)N)C(=O)c2nc3ccccc3s2)cc1 |
| Epidermal growth factor receptor (EGFR, Homo sapiens, UniProt P00533, C797S/L858R/T790M) | enzyme activity, inhibitor, ADP detection | 1 µM | inhibition | 75% | Cc1ccc2c(-c3cc4c(CN5CCN(Cc6ccccn6)CC5)cnc(C)c4o3)cc(=O)oc2c1 |
| Transmembrane protease serine 6 | enzyme activity, inhibitor | 0.1 µM | remaining activity | 22% | CCCC[C@H](NC(=O)[C@H](Cc1cscn1)NC(=O)CCc1ccccc1)C(=O)N[C@@H](CCCNC(=N)N)C(=O)c1nc2ccccc2s1 |
| Mitogen-activated protein kinase 8 (MAPK8, Homo sapiens, UniProt P45983) | binding, competition with immobilised ligand | 10 µM | remaining binding | 100% | Cc1cc([C@@H](C)Nc2ccccc2C(=O)O)c2nc(N3CCC(F)(F)CC3)c(C#N)c(=O)n2c1 |
